{
  "source": "ChEMBL document CHEMBL4842335",
  "about": "“Discovery of penipanoid C-inspired 2-(3,4,5-trimethoxybenzoyl)quinazolin-4(3H)-one derivatives as potential anticancer agents by inhibiting cell proliferation and inducing apoptosis in hepatocellular carcinoma cells” (Eur J Med Chem, 2021)",
  "key": {"A549": {"tested_on": "A549", "experiment": "Cytotoxicity against human A549 cells assessed as inhibition of proliferation incubated for 72 hrs by MTT assay", "type": "functional, cell-based", "conditions": "A549, 72 h", "procedure,_shortened": "(§1)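 Cells plated at 3×10³/well, grown overnight in DMEM + 10% FBS, then exposed to compounds (DMSO stocks; 0.1% DMSO negative control) for 72 h at 37 °C. MTT (5 mg/mL in PBS, added at 10%) for 4 h, formazan dissolved in DMSO, A570 read. Inhibition = (Ac−As)/(Ac−Ab)×100; IC50 by calculator; ≥3 independent repeats.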"}, "HepG2 [1]": {"tested_on": "HepG2", "experiment": "Induction of cell cycle arrest in human HepG2 cells assessed as accumulation at G2/M phase at 0.8 uM incubated for 48 hrs by flow cytometry (reference value: 24.89%)", "type": "functional", "procedure,_shortened": "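HepG2 treated 48 h with 0, 0.8 or 1.6 µM (DMSO control); phase distribution by flow cytometry using a cell cycle and apoptosis kit; mean with SD, n = 3.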"}, "Bel-7402 [2]": {"tested_on": "Bel-7402", "experiment": "Cytotoxicity against human Bel-7402 cells assessed as inhibition of proliferation incubated for 72 hrs by MTT assay", "type": "functional, cell-based", "conditions": "Bel-7402, 72 h", "procedure,_shortened": "as §1"}, "HepG2 [3]": {"tested_on": "HepG2", "experiment": "Induction of apoptosis in human HepG2 cells assessed as dead cells at 3.2 uM incubated for 48 hrs by Annexin V and dead cell assay kit (reference value: 0.55%)", "type": "functional", "procedure,_shortened": "(§2)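 HepG2 cells were grown in DMEM and exposed to 0, 0.8, 1.6 or 3.2 µM test agent or DMSO vehicle for 48 h. Apoptosis was then read on a Muse cell analyzer using an Annexin V & Dead Cell kit, which separates live, early apoptotic, late apoptotic and dead populations. The figure legend gives n = 3 with SEM.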"}, "HepG2 [4]": {"tested_on": "HepG2", "experiment": "Induction of apoptosis in human HepG2 cells assessed as early apoptotic cells at 3.2 uM incubated for 48 hrs by Annexin V and dead cell assay kit (reference value: 4.55%)", "type": "functional", "procedure,_shortened": "as §2"}, "Bel-7402 [5]": {"tested_on": "Bel-7402", "experiment": "Induction of cell cycle arrest in human Bel-7402 cells assessed as accumulation at G2/M phase at 0.8 uM incubated for 48 hrs by flow cytometry (reference value: 25.20%)", "type": "functional"}, "HepG2 [6]": {"tested_on": "HepG2", "experiment": "Induction of apoptosis in human HepG2 cells assessed as late apoptotic cells at 3.2 uM incubated for 48 hrs by Annexin V and dead cell assay kit (reference value: 1%)", "type": "functional", "procedure,_shortened": "as §2"}, "Bel-7402 [7]": {"tested_on": "Bel-7402", "experiment": "Induction of cell cycle arrest in human Bel-7402 cells assessed as accumulation at G2/M phase at 3.2 uM incubated for 48 hrs by flow cytometry (reference value: 25.20%)", "type": "functional"}, "HepG2 [8]": {"tested_on": "HepG2", "experiment": "Antitumor activity against human HepG2 cells xenografted in BALB/c mouse assessed as tumor growth inhibition at 8 mg/kg, ip relative to control", "type": "functional", "conditions": "read-out: TGI", "procedure,_shortened": "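Female BALB/c nude mice (14–17 g) given HepG2 s.c. (1×10⁶/mouse); at 100–200 mm³ tumours, randomised to 3 groups of 5. Daily i.p. dosing at 4 or 8 mg/kg for 20 days; vehicle 15% N-methylpyrrolidone/25% Solutol HS-15/60% saline. Caliper volume twice weekly, TV = width² × length/2; inhibition from volume change versus vehicle group.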"}, "Bel-7402 [9]": {"tested_on": "Bel-7402", "experiment": "Induction of cell cycle arrest in human Bel-7402 cells assessed as accumulation at G1 phase at 3.2 uM incubated for 48 hrs by flow cytometry (reference value: 46.32%)", "type": "functional"}, "Bel-7402 [10]": {"tested_on": "Bel-7402", "experiment": "Induction of cell cycle arrest in human Bel-7402 cells assessed as accumulation at G1 phase at 0.8 uM incubated for 48 hrs by flow cytometry (reference value: 46.32%)", "type": "functional"}, "Bel-7402 [11]": {"tested_on": "Bel-7402", "experiment": "Induction of cell cycle arrest in human Bel-7402 cells assessed as accumulation at S phase at 3.2 uM incubated for 48 hrs by flow cytometry (reference value: 28.48%)", "type": "functional"}, "HepG2 [12]": {"tested_on": "HepG2", "experiment": "Induction of apoptosis in human HepG2 cells assessed as late apoptotic cells at 1.6 uM incubated for 48 hrs by Annexin V and dead cell assay kit (reference value: 1%)", "type": "functional", "procedure,_shortened": "as §2"}, "HepG2 [13]": {"tested_on": "HepG2", "experiment": "Induction of cell cycle arrest in human HepG2 cells assessed as accumulation at G1 phase at 0.8 uM incubated for 48 hrs by flow cytometry (reference value: 46.88%)", "type": "functional"}, "Bel-7402 [14]": {"tested_on": "Bel-7402", "experiment": "Induction of cell cycle arrest in human Bel-7402 cells assessed as accumulation at S phase at 0.8 uM incubated for 48 hrs by flow cytometry (reference value: 28.48%)", "type": "functional"}, "NCI-H1299": {"tested_on": "NCI-H1299", "experiment": "Cytotoxicity against human NCI-H1299 cells assessed as inhibition of proliferation incubated for 72 hrs by MTT assay", "type": "functional, cell-based", "conditions": "NCI-H1299, 72 h", "procedure,_shortened": "as §1"}, "HepG2 [15]": {"tested_on": "HepG2", "experiment": "Induction of cell cycle arrest in human HepG2 cells assessed as accumulation at G1 phase at 1.6 uM incubated for 48 hrs by flow cytometry (reference value: 46.88%)", "type": "functional"}, "HepG2 [16]": {"tested_on": "HepG2", "experiment": "Induction of apoptosis in human HepG2 cells assessed as early apoptotic cells at 0.8 uM incubated for 48 hrs by Annexin V and dead cell assay kit (reference value: 4.55%)", "type": "functional", "procedure,_shortened": "as §2"}, "HepG2 [17]": {"tested_on": "HepG2", "experiment": "Induction of apoptosis in human HepG2 cells assessed as late apoptotic cells at 0.8 uM incubated for 48 hrs by Annexin V and dead cell assay kit (reference value: 1%)", "type": "functional", "procedure,_shortened": "as §2"}, "Bel-7402 [18]": {"tested_on": "Bel-7402", "experiment": "Induction of cell cycle arrest in human Bel-7402 cells assessed as accumulation at G1 phase at 1.6 uM incubated for 48 hrs by flow cytometry (reference value: 46.32%)", "type": "functional"}, "HepG2 [19]": {"tested_on": "HepG2", "experiment": "Induction of apoptosis in human HepG2 cells assessed as live cells at 3.2 uM incubated for 48 hrs by Annexin V and dead cell assay kit (reference value: 93.90%)", "type": "functional", "procedure,_shortened": "as §2"}, "HepG2 [20]": {"tested_on": "HepG2", "experiment": "Induction of apoptosis in human HepG2 cells assessed as live cells at 0.8 uM incubated for 48 hrs by Annexin V and dead cell assay kit (reference value: 93.90%)", "type": "functional", "procedure,_shortened": "as §2"}, "[21]": {"biological_target": "Mitogen-activated protein kinase; ERK1/ERK2 (Homo sapiens) (UniProt P27361+P28482)", "sequence (P27361 whole entry, looked up)": "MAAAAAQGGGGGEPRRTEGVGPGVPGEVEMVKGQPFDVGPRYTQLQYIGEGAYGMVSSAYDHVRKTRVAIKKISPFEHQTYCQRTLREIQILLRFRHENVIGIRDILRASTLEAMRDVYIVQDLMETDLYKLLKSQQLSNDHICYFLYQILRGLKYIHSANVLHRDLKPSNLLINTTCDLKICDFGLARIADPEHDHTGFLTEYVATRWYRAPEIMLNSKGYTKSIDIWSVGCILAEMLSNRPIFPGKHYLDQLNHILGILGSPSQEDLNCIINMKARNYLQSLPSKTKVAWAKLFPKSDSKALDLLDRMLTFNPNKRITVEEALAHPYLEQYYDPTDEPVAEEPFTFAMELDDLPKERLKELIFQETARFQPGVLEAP", "sequence (P28482 whole entry, looked up)": "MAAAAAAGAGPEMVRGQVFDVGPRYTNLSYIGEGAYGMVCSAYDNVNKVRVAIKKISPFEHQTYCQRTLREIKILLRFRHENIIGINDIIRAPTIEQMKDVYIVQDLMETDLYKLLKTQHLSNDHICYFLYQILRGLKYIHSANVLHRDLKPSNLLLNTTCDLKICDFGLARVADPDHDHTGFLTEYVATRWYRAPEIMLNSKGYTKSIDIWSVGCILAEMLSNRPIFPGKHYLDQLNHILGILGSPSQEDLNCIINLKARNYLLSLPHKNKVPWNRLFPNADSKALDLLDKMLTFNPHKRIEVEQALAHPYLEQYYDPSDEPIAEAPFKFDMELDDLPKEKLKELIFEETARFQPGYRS", "experiment": "Inhibition of ERK1/2 phosphorylation in human HepG2 cells incubated for 48 hrs by Western blot analysis", "type": "cell-based", "procedure,_shortened": "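HepG2 treated 48 h with 0, 1.6 or 3.2 µM; lysates run on 12.5% SDS-PAGE, PVDF transfer, primary antibodies (AKT, p-AKT, ERK1/2, p-ERK1/2; 1:1000) overnight at 4 °C, HRP secondaries 1 h, chemiluminescence. Phosphorylation quantified relative to untreated control set to 1; SD, n = 3.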"}, "HepG2 [22]": {"tested_on": "HepG2", "experiment": "Cytotoxicity against human HepG2 cells assessed as inhibition rate at 2.5 uM incubated for 72 hrs by MTT assay relative to control", "type": "functional", "procedure,_shortened": "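HepG2 exposed to each compound at 2.5 µM-range single concentration for 72 h at 37 °C after overnight attachment in DMEM + 10% FBS; 0.1% DMSO control. MTT 4 h, DMSO solubilisation, A570; inhibition rate = (Ac−As)/(Ac−Ab)×100.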"}, "HCT-116": {"tested_on": "HCT-116", "experiment": "Cytotoxicity against human HCT116 cells assessed as inhibition of proliferation incubated for 72 hrs by MTT assay", "type": "functional, cell-based", "conditions": "HCT-116, 72 h", "procedure,_shortened": "as §1"}, "Bel-7402 [23]": {"tested_on": "Bel-7402", "experiment": "Induction of cell cycle arrest in human Bel-7402 cells assessed as accumulation at S phase at 1.6 uM incubated for 48 hrs by flow cytometry (reference value: 28.48%)", "type": "functional"}},
  "data": [
    {"smiles": "COc1cc(C(=O)c2nc3ccccc3c(=O)[nH]2)cc(OC)c1OC", "values": [
      {"measurement": "IC50", "setting": "A549", "value": 3.88, "unit": "µM"},
      {"measurement": "Activity", "setting": "HepG2 [1]", "value": 28.73, "unit": "%"},
      {"measurement": "IC50", "setting": "Bel-7402 [2]", "value": 1.71, "unit": "µM"},
      {"measurement": "Activity", "setting": "HepG2 [3]", "value": 0.55, "unit": "%"},
      {"measurement": "Activity", "setting": "HepG2 [4]", "value": 22.1, "unit": "%"},
      {"measurement": "Activity", "setting": "Bel-7402 [5]", "value": 27.69, "unit": "%"},
      {"measurement": "Activity", "setting": "HepG2 [6]", "value": 24.15, "unit": "%"},
      {"measurement": "Activity", "setting": "Bel-7402 [7]", "value": 41.71, "unit": "%"},
      {"measurement": "inhibition in vivo at 8 mg/kg", "setting": "HepG2 [8]", "value": 67.6, "unit": "%"},
      {"measurement": "Activity", "setting": "Bel-7402 [9]", "value": 26.15, "unit": "%"},
      {"measurement": "Activity", "setting": "Bel-7402 [10]", "value": 39.2, "unit": "%"},
      {"measurement": "Activity", "setting": "Bel-7402 [11]", "value": 32.14, "unit": "%"},
      {"measurement": "Activity", "setting": "HepG2 [12]", "value": 6.7, "unit": "%"},
      {"measurement": "Activity", "setting": "HepG2 [13]", "value": 37.84, "unit": "%"},
      {"measurement": "Activity", "setting": "Bel-7402 [14]", "value": 33.11, "unit": "%"},
      {"measurement": "IC50", "setting": "NCI-H1299", "value": 13.9, "unit": "µM"},
      {"measurement": "Activity", "setting": "HepG2 [15]", "value": 29.17, "unit": "%"},
      {"measurement": "Activity", "setting": "HepG2 [16]", "value": 5.8, "unit": "%"},
      {"measurement": "Activity", "setting": "HepG2 [17]", "value": 2, "unit": "%"},
      {"measurement": "Activity", "setting": "Bel-7402 [18]", "value": 33.07, "unit": "%"},
      {"measurement": "Activity", "setting": "HepG2 [19]", "value": 53.2, "unit": "%"},
      {"measurement": "Activity", "setting": "HepG2 [20]", "value": 91.75, "unit": "%"},
      {"measurement": "inhibition", "setting": "[21]", "value": "Dose-Dependent Effect"},
      {"measurement": "inhibition at 2.5 µM", "setting": "HepG2 [22]", "value": 73, "unit": "%"},
      {"measurement": "IC50", "setting": "HCT-116", "value": 5.47, "unit": "µM"},
      {"measurement": "Activity", "setting": "Bel-7402 [23]", "value": 34.5, "unit": "%"}
    ]}
  ]
}
